In ChEMBL document CHEMBL4837191, “Prenylated Coumaric Acids from Artemisia scoparia Beneficially Modulate Adipogenesis” (J Nat Prod, 2021):
The source made the active and inactive calls. The calls are words filed in the database; no cut-off is given here.

How the values were obtained:
Assay type in all cases: functional, cell-based
3T3-L1 [1] = experiment: Induction of adipogenic differentiation in mouse 3T3-L1 cells at 2.5 to 25 uM measured after 4 days by Oil Red O staining; conditions: dose 2.5-25 µM, time 4.0 day
3T3-L1 [2] = experiment: Inhibition of TNF-alpha induced lipolysis in mouse 3T3-L1 adipocytes assessed as reduction in glycerol release at 2.5 to 25 uM measured after 4 hrs by glycerol reagent based assay; conditions: dose 2.5-25 µM
In short: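 Mature 3T3-L1 adipocytes (full MDI: 0.5 mM IBMX, 1 µM DEX, 1.72 µM insulin), refed day 6, then compound (2.5, 10, 25 µM) or DMSO for 3 days. Overnight 0.75 nM TNFα (or BSA/PBS vehicle), then 4 h in low-glucose DMEM + 2% BSA with TNFα. Medium glycerol by Free Glycerol Reagent, normalized to BCA lysate protein.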

3T3-L1 [3] = experiment: Induction of adipogenic differentiation in mouse 3T3-L1 cells assessed as increase in AdipoQ mRNA expression by RT-PCR analysis; conditions: dose 2.5-25 µM
In short: (§1)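 3T3-L1 preadipocytes induced 2 days post-confluence with half-strength MDI (IBMX, DEX, insulin in high-glucose DMEM + 10% FBS); compound (2.5, 10, 25 µM, DMSO 1,000× stocks) added at induction and at day-3 feeding (DMEM + 10% FBS, 0.43 µM insulin). RNA harvested 4 days post-MDI; reverse-transcription qPCR, normalized to Nono; compared with DMSO controls.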

3T3-L1 [4] = experiment: Induction of adipogenic differentiation in mouse 3T3-L1 cells assessed as increase in FABP4 mRNA expression by RT-PCR analysis; conditions: dose 2.5-25 µM; in short: as §1
3T3-L1 [5] = experiment: Induction of adipogenic differentiation in mouse 3T3-L1 cells assessed as increase in PPARgamma mRNA expression by RT-PCR analysis; conditions: dose 2.5-25 µM; in short: as §1

| SMILES | Activity (3T3-L1 [1]) | inhibition (3T3-L1 [2]) | Activity (3T3-L1 [3]) | Activity (3T3-L1 [4]) | Activity (3T3-L1 [5]) |
| --- | --- | --- | --- | --- | --- |
| CC(C)=CCc1cc(/C=C/C(=O)O)cc(C/C=C(\C)CO)c1O | Active | inactive | Active | Active | Active |
| CC(=O)OC/C(C)=C\Cc1cc(/C=C\C(=O)O)cc(C/C=C(/C)CO)c1O | Active | Active | Active | Active | Active |
| CC(C)=CCc1cc(/C=C/C(=O)O)cc(C/C=C(/C)CO)c1O | Active | inactive | – | – | – |
| CC(=O)OC/C(C)=C\Cc1cc(/C=C/C(=O)O)cc(C/C=C(/C)CO)c1O | Active | Active | Active | Active | Active |
